Source: ChEMBL document CHEMBL1629491, “Post Groebke-Blackburn multicomponent protocol: synthesis of new polyfunctional imidazo[1,2-a]pyridine and imidazo[1,2-a]pyrimidine derivatives as potential antimicrobial agents” (2010)
Converted amounts (≈) assume the structure as drawn.

Key:
Assay type in all cases: functional
Escherichia coli = assay: Antimicrobial activity against Escherichia coli after 24 hrs […]
Method in brief: (§1)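 Broth microdilution MIC. Bacteria were grown in Luria broth (1% tryptone, 0.5% yeast extract, 0.5% NaCl, pH 7.2) at 37 °C for 24 h. Mid-log cultures were read at OD540 and diluted to OD 0.004 (5 × 10⁵ CFU/mL) before inoculation. Compounds in DMSO were given as eleven twofold serial dilutions, and plates were incubated at 37 °C for 24 h. MIC was the lowest concentration with no visible growth by turbidity. Cefixime, amoxicillin and vancomycin were the positive controls.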

Pseudomonas aeruginosa = assay: Antimicrobial activity against Pseudomonas aeruginosa after 24 hrs […]; method in brief: as §1
Klebsiella aerogenes = assay: Antimicrobial activity against Enterobacter aerogenes after 24 hrs […]; method in brief: as §1
Staphylococcus aureus = assay: Antimicrobial activity against Staphylococcus aureus after 24 hrs […]; method in brief: as §1
Enterococcus faecalis = assay: Antimicrobial activity against Enterococcus faecalis after 24 hrs […]; method in brief: as §1
Priestia megaterium = assay: Antimicrobial activity against Bacillus megaterium after 24 hrs […]; method in brief: as §1

MIC (Escherichia coli) | MIC (Pseudomonas aeruginosa) | MIC (Klebsiella aerogenes) | MIC (Staphylococcus aureus) | MIC (Enterococcus faecalis) | MIC (Priestia megaterium) | Structure (SMILES)
12.2 µg/mL (≈ 20.4 µM) | 11.8 µg/mL (≈ 19.7 µM) | 10.7 µg/mL (≈ 17.9 µM) | 10.2 µg/mL (≈ 17.1 µM) | 13.7 µg/mL (≈ 22.9 µM) | 19.9 µg/mL (≈ 33.2 µM) | Brc1ccc(-c2cnc(-c3ccc4nc(-c5ccc(Oc6ccccc6)cc5)c(Nc5ccccc5)n4c3)[nH]2)cc1
2.34 µg/mL (≈ 4.3 µM) | 1.56 µg/mL (≈ 2.87 µM) | 3.16 µg/mL (≈ 5.81 µM) | 2.45 µg/mL (≈ 4.51 µM) | 5.37 µg/mL (≈ 9.87 µM) | 8.45 µg/mL (≈ 15.5 µM) | Clc1ccc(-c2nnc(-c3cnc4nc(-c5ccc(Br)cc5)c(Nc5ccccc5)n4c3)o2)cc1
7.37 µg/mL (≈ 13.3 µM) | 5.45 µg/mL (≈ 9.85 µM) | 4.12 µg/mL (≈ 7.45 µM) | 6.36 µg/mL (≈ 11.5 µM) | 8.22 µg/mL (≈ 14.9 µM) | 12.7 µg/mL (≈ 23 µM) | O=[N+]([O-])c1ccc(-c2nnc(-c3ccc4nc(-c5ccc(Br)cc5)c(Nc5ccccc5)n4c3)o2)cc1
1.33 µg/mL (≈ 2.54 µM) | 2.12 µg/mL (≈ 4.04 µM) | 1.55 µg/mL (≈ 2.96 µM) | 0.72 µg/mL (≈ 1.37 µM) | 3.17 µg/mL (≈ 6.05 µM) | 8.34 µg/mL (≈ 15.9 µM) | Fc1ccc(-c2cnc(-c3ccc4nc(-c5ccc(Br)cc5)c(Nc5ccccc5)n4c3)[nH]2)cc1
31.8 µg/mL (≈ 55.6 µM) | 41.1 µg/mL (≈ 71.8 µM) | 58.5 µg/mL (≈ 102 µM) | 56.2 µg/mL (≈ 98.1 µM) | 44.7 µg/mL (≈ 78.1 µM) | 58.7 µg/mL (≈ 102 µM) | Brc1ccc(-c2nc3ccc(-c4nc5ccc(Oc6ccccc6)cc5[nH]4)cn3c2Nc2ccccc2)cc1
11.7 µg/mL (≈ 22.2 µM) | 12.2 µg/mL (≈ 23.2 µM) | 10.6 µg/mL (≈ 20.2 µM) | 9.32 µg/mL (≈ 17.7 µM) | 11.4 µg/mL (≈ 21.8 µM) | 15.4 µg/mL (≈ 29.3 µM) | O=[N+]([O-])c1ccc2nc(-c3cnc4nc(-c5ccc(Br)cc5)c(Nc5ccccc5)n4c3)[nH]c2c1
34.8 µg/mL (≈ 68.5 µM) | 45.4 µg/mL (≈ 89.5 µM) | 57.3 µg/mL (≈ 113 µM) | 54.9 µg/mL (≈ 108 µM) | 46.5 µg/mL (≈ 91.6 µM) | 65.5 µg/mL (≈ 129 µM) | Cc1ccc(-c2nc3ccc(-c4nc5ccc(Oc6ccccc6)cc5[nH]4)cn3c2Nc2ccccc2)cc1
10.5 µg/mL (≈ 20.5 µM) | 7.38 µg/mL (≈ 14.4 µM) | 6.12 µg/mL (≈ 11.9 µM) | 9.43 µg/mL (≈ 18.4 µM) | 10.4 µg/mL (≈ 20.3 µM) | 19.8 µg/mL (≈ 38.6 µM) | Fc1ccc2nc(-c3cnc4nc(-c5ccc(Oc6ccccc6)cc5)c(Nc5ccccc5)n4c3)[nH]c2c1
2.78 µg/mL (≈ 5.39 µM) | 2.55 µg/mL (≈ 4.94 µM) | 2.75 µg/mL (≈ 5.33 µM) | 1.84 µg/mL (≈ 3.57 µM) | 5.87 µg/mL (≈ 11.4 µM) | 13.7 µg/mL (≈ 26.6 µM) | Clc1ccc2nc(-c3cnc4nc(-c5ccc(Br)cc5)c(Nc5ccccc5)n4c3)[nH]c2c1
1.11 µg/mL (≈ 2.11 µM) | 2.43 µg/mL (≈ 4.62 µM) | 0.85 µg/mL (≈ 1.61 µM) | 0.51 µg/mL (≈ 0.969 µM) | 1.57 µg/mL (≈ 2.98 µM) | 4.97 µg/mL (≈ 9.44 µM) | Fc1ccc(-c2nnc(-c3ccc4nc(-c5ccc(Br)cc5)c(Nc5ccccc5)n4c3)o2)cc1
3.12 µg/mL (≈ 5.63 µM) | 4.45 µg/mL (≈ 8.03 µM) | 2.23 µg/mL (≈ 4.02 µM) | 3.35 µg/mL (≈ 6.04 µM) | 6.18 µg/mL (≈ 11.1 µM) | 11.2 µg/mL (≈ 20.2 µM) | O=[N+]([O-])c1ccc(-c2nnc(-c3cnc4nc(-c5ccc(Br)cc5)c(Nc5ccccc5)n4c3)o2)cc1
2.15 µg/mL (≈ 4.31 µM) | 3.44 µg/mL (≈ 6.9 µM) | 2.05 µg/mL (≈ 4.11 µM) | 1.51 µg/mL (≈ 3.03 µM) | 5.23 µg/mL (≈ 10.5 µM) | 10.2 µg/mL (≈ 20.6 µM) | Fc1ccc2nc(-c3ccc4nc(-c5ccc(Br)cc5)c(Nc5ccccc5)n4c3)[nH]c2c1
1.33 µg/mL (≈ 2.52 µM) | 1.87 µg/mL (≈ 3.55 µM) | 0.94 µg/mL (≈ 1.78 µM) | 0.64 µg/mL (≈ 1.21 µM) | 1.92 µg/mL (≈ 3.64 µM) | 5.45 µg/mL (≈ 10.3 µM) | Fc1ccc(-c2nnc(-c3cnc4nc(-c5ccc(Br)cc5)c(Nc5ccccc5)n4c3)o2)cc1
8.11 µg/mL (≈ 15.6 µM) | 11.4 µg/mL (≈ 22 µM) | 10.8 µg/mL (≈ 20.8 µM) | 9.49 µg/mL (≈ 18.2 µM) | 11.7 µg/mL (≈ 22.4 µM) | 15.6 µg/mL (≈ 29.8 µM) | Cc1ccc(-c2cnc(-c3cnc4nc(-c5ccc(Br)cc5)c(Nc5ccccc5)n4c3)[nH]2)cc1
2.34 µg/mL (≈ 5.16 µM) | 17.2 µg/mL (≈ 38 µM) | 28.2 µg/mL (≈ 62.1 µM) | 33.9 µg/mL (≈ 74.7 µM) | 27.9 µg/mL (≈ 61.6 µM) | 128 µg/mL (≈ 282 µM) | C=CC1=C(C(=O)O)N2C(=O)[C@@H](NC(=O)/C(=N\OCC(=O)O)c3csc(N)n3)[C@H]2SC1 [CEFIXIME]
10.7 µg/mL (≈ 20.9 µM) | 12.4 µg/mL (≈ 24.3 µM) | 11.5 µg/mL (≈ 22.6 µM) | 12.1 µg/mL (≈ 23.7 µM) | 15.3 µg/mL (≈ 29.9 µM) | 21.6 µg/mL (≈ 42.2 µM) | Fc1ccc2nc(-c3ccc4nc(-c5ccc(Oc6ccccc6)cc5)c(Nc5ccccc5)n4c3)[nH]c2c1
